Measurements taken from ChEMBL document CHEMBL1158940, “Antihyperlipidemic effect of flavonoids from Prunus davidiana” (1991).

What was measured:
Format in all cases: functional
Set-up in all cases: scale not given: the % may be the effect or the level left
Settings in all cases: route intraperitoneal
Rattus norvegicus [1] = test: Antihyperlipidemic effect in high fat diet-induced rat assessed as decrease in serum total cholesterol level at 10 mg/kg, ip relative to control
Summary of the method: (§1)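 Male JCL:Wistar rats (150 g) on commercial chow 1 week, then high-fat diet (10 g soybean oil per 100 g, casein, α-cornstarch) 6 days, pair-matched for blood triglyceride and body weight. Compound suspended in 5% EtOH/saline, ip once daily for 3 days; controls get vehicle. Sacrificed 4 h after last dose (2–3 PM); serum separated at 1000 g, 4°. Six rats per group; percent of control; Student's t-test.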

Rattus norvegicus [2] = test: Antihyperlipidemic effect in high fat diet-induced rat assessed as decrease in serum total cholesterol level at 20 mg/kg, ip relative to control; summary of the method: as §1
Rattus norvegicus [3] = test: Antihyperlipidemic effect in high fat diet-induced rat assessed as decrease in serum triglyceride level at 10 mg/kg, ip relative to control; summary of the method: as §1
Rattus norvegicus [4] = test: Antihyperlipidemic effect in high fat diet-induced rat assessed as decrease in serum triglyceride level at 20 mg/kg, ip relative to control; summary of the method: as §1

| SMILES | Activity (Rattus norvegicus [1]) [%] | Activity (Rattus norvegicus [2]) [%] | Activity (Rattus norvegicus [3]) [%] | Activity (Rattus norvegicus [4]) [%] |
| --- | --- | --- | --- | --- |
| COc1ccc([C@@H]2CC(=O)c3c(O[C@@H]4O[C@H](CO)[C@@H](O)[C@H](O)[C@H]4O)cc(O)cc3O2)cc1O | 88 | 101 | 100 | 90 |
| Oc1cc(O)c2c(c1)O[C@H](c1ccc(O)c(O)c1)[C@@H](O)C2 [CIANIDANOL] | 95 | 99 | 75 | 73 |
| O=C1C[C@@H](c2ccc(O)cc2)Oc2cc(O[C@@H]3O[C@H](CO)[C@@H](O)[C@H](O)[C@H]3O)cc(O)c21 [PRUNIN] | 102 | 91 | 90 | 107 |
